Measurements from the EternaBench riboswitch data.

Test system: MS2 coat protein
Assay: apparent Kd, MS2 coat protein; higher = weaker binding; RNA-MaP array; FMN 200 µM where present
Procedure, shortened: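 Stalled E. coli RNA polymerase produced the designs on Illumina sequencing-chip clusters. SNAP-549-labelled MS2 coat protein was added from 0.7 or 1.5 nM, doubling to 3 µM, without and then with constant ligand, in 100 mM Tris-HCl pH 7.5, 80 mM KCl, 4 mM MgCl2, BSA, DTT, yeast tRNA and Tween-20. The apparent Kd is the median of filtered per-cluster fits of green signal normalised to red-channel RNA signal and control-cluster median Fmax.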

[1] = designed as: OFF switch for flavin mononucleotide, no ligand
[2] = ligand present: flavin mononucleotide, designed as: OFF switch for flavin mononucleotide
[3] = designed as: ON switch for flavin mononucleotide, no ligand
[4] = ligand present: flavin mononucleotide, designed as: ON switch for flavin mononucleotide

Sequence	apparent Kd [1]	apparent Kd [2]	apparent Kd [3]	apparent Kd [4]
AGCGGCGCGGGCCACCGCAGAACCAGAAGGACAUGAGGAUCACCCAUGUAACAAAACAGGGCGGUGUAGGAUAUGGCAGGCUCG	35.9 nM	83.2 nM	–	–
AGCGUCGGCACAGGAUAUGAGAUGCCGGCAGACAUGAGGAUCACCCAUGUAAGCGACCCAGGCAGUCAGAAGGGUGAUCGACAA	–	–	121 nM	65 nM
AGCGUGGAGACAGGAUAUGAGAAUAGAUAGAAAUCAGAAGGGUCACAUGAGGAUCACCCAUGUAAAGUCUUGAGGAUGAGUGAU	86.5 nM	208 nM	–	–
AGCUAAAACGAAGGAUAUACUGACAUGAGGAUCACCCAUGUCUACAUGAUUUAUUGUGAUCACAUGUAGAAGGUCGUACUAACA	–	–	74.4 nM	27.7 nM
AGCUACGUUUCGUAGCAGCUAGGUGAGGAUAUCCUUAACAUGAGGAUCACCCAUGUUUAGCCAUGGGAGAAGGCGCCUAGAAAG	–	–	259 nM	21.5 nM
AGCUACGUUUCGUAGCAGCUAGGUGAGGAUAUUCAAAUUUUCACAUGAGGAUCACCCAUGUAUGUGAAGAAGGCGCCUAGAAAG	–	–	9.58 nM	5.44 nM
AGCUAGUCAGGAUAUACAAACAUGUCGAGAGACGUGAAGGGACAUGAGGAUCACCCAUGUAGAAGGGACUAGCA	59 nM	234 nM	–	–
AGCUAGUCAGGAUAUACGCAAACGAACGAAGCAGUGAAGGGACAUGAGGAUCACCCAUGUAGAAGGGACUAGCA	24.5 nM	140 nM	–	–
AGCUGUGGCCGAGGAUAUCUAUCCAAAAUAACCGAAAUAUAAUCGGACAUGAGGAUCACCCAUGUAGAGAAGGCGGUCUCAGCA	24.3 nM	37 nM	–	–
AGGAAACAUGAGGAUCACCCAUGUAAAAGGUGGUUAGGAUAUGCGAAAAGAAAAAGAAAAGCAGAAGGGACAAGAA	–	–	487 nM	485 nM
AGGAAGUGCCAGAAGGCUCCUGGAAUCCUAGGGAGAGGAUAUGGCACAUGAGGAUCACCCAUGUGGUAGAUCUGUUUCGAAGUG	93.4 nM	31.1 nM	–	–
AGGAUCUCAGUCAGGAUAUGUGUCUUCAAAGUACGGCAGAAGGGACAUGAGGAUCACCCAUGUUAGCCACCUUU	26.6 nM	69.1 nM	–	–
AGGAUUGUGCUAGGAUAUCCAGGUUUGCAGCGAGGAGAAGGAGCACAUGAGGAUCACCCAUGUUCUCAAAGGCCACGGCAAUAU	6.98 nM	13.4 nM	–	–
AGGGAGUUAGGAUAUGCUGCUCGUCACUUGCGUGAUGAGUAGCAGAAGGAACAUGAGGAUCACCCAUGUAAAAA	31.2 nM	30.3 nM	–	–
AGGGAUAAAGGAUAUACAUGAGGAUCACCCAUGUUGAGGAAGGUUAGAGGUGGCGAUAGUAGAAGGUUAGGUAG	89.2 nM	54.7 nM	–	–
AGGUAACAUGAGGAUCACCCAUGUCAGGAUAUCAUAAAGAUUAGAUUAGAGAAGAGGUUGAGAAGGGACUAUAU	44.9 nM	38.4 nM	–	–
AGGUACAUCGGAGGAUAUCAUGUAAAUACAUGAGGAUCACCCAUGUCGAUGGAGACAUCGGAGAUUGAGAAGGCCGAUGUACCG	–	–	152 nM	8.62 nM
AGGUGACAUGAGGAUCACCCAUGUAAGGAUAUACGGUUAGUGGAGAGUUGGAAGAGAGGUAGAAGGUACGGAGC	288 nM	137 nM	–	–
AGGUGACAUGAGGAUCACCCAUGUCAGGAUAUAUACACCGCCGGCGUGAAGCCAGCGGAUAGAAGGGACAAAAU	15.4 nM	16.9 nM	–	–
AGGUGACAUGAGGAUCACCCAUGUCAGGAUAUAUACACUGGCGACGUGACGUCGGCAGAUAGAAGGGACAAAGU	17.2 nM	20 nM	–	–
AGUAAGAUGCAGAAGGUGUCAGCUAGUGCUACGACAUGAGGAUCACCCAUGUACUAGAAACAGUACAAGGAUAUGCAUCUUACA	–	–	56.8 nM	8.32 nM
AGUACUACAGGAUAUACAUGGGUGAUCCUCAUGUCCCUUCUACAUGAGGAUCACCCAUGUAGAAGGGUAGUACA	15.1 nM	11.3 nM	–	–
AGUACUACAGGAUAUACGAGGGAGGUCCACGUGAACCUUUUACAUGAGGAUCACCCAUGUAGAAGGGUAGUACA	68.3 nM	16.5 nM	–	–
AGUACUCAAAGAGUACGCGUAAGCACAUGAGGAUCACCCAUGUAGGAUAUGCUACUCAAAGAGUAGUAGAAGGACAUAUUCCUC	5.85 nM	7.46 nM	–	–
AGUAGAUCAGGAUAUACGUGAAAGGUCAAAGUGUCCAAUAUACAUGAGGAUCACCCAUGUAGAAGGGAUCUACA	24.8 nM	111 nM	–	–
AGUAUCACAGGAUAUACAUGAGUGAAAAAAGUAAAUCCACUACAUGAGGAUCACCCAUGUAGAAGGGUGAUACA	65.7 nM	57.9 nM	–	–
AGUAUGCACGCAGGAUAUACAUGAGGAUCACCCAUGUGGAACAGUGUAGUACUAGUUGAUCCUCAGUAGAAGGGCGGUCAAAUA	47.8 nM	42.7 nM	–	–
AGUCGGAGCAGAGGAUAUAUACAUGAGGAUCACCCAUGUAAAUGAAUAAGCUGGAAACAGCAAGUAUAGAAGGCUGCUCCGACA	14.5 nM	16.2 nM	–	–

Sequence	apparent Kd [1]	apparent Kd [2]	apparent Kd [3]	apparent Kd [4]
AGUCGGAGCAGAGGAUAUAUACAUGAGGAUCACCCAUGUAAAUGAGUAAGCUGGAAACAGCAAGUAUAGAAGGCUGCUCCGACA	18.2 nM	35.1 nM	–	–
AGUCGGAGCAGAGGAUAUUACAUGAGGAUCACCCAUGUAAUAAGAUCAAGCUGGAAACAGCAAUGUAAGAAGGCUGCUCCGACA	16.3 nM	45.6 nM	–	–
AGUCGGCGAGGAUAUACAUGAGGAUCACCCAUGUGAUAGAGUGCACGCGUACGUGUACGUAGAAGGCGCUGACA	11.9 nM	37.7 nM	–	–
AGUCGGCGAGGAUAUACAUGAGGAUCACCCAUGUGAUAGAGUGCACGCGUACGUGUAUGUAGAAGGCGCUGACA	82 nM	748 nM	–	–
AGUCUGCUAGGAUAUACAUGAGGAUCACCCAUGUCUAUCAAUAGACUAUUAACCUGGUGUAGAAGGAGCUUGUA	11.2 nM	14.4 nM	–	–
AGUGCGUAUGUGAGGAUAUGCUGGUCCUUGGCUCGGCAGAAGGCACAUGAGGAUCACCCAUGUGGUGUCGUACC	33 nM	151 nM	–	–
AGUGGCCGAGGAUAUACGGACGUGUCGCCGGGUGUCGUGGGACAUGAGGAUCACCCAUGUAGAAGGUGGUUGUU	170 nM	219 nM	–	–
AGUGUCAUCGAGAAGGCCUCAACAUGAGGAUCACCCAUGUUGCAAAAUGGGAGGAUAUCGAAAAUACAGCUACGUUUCGUAGCA	–	–	21.9 nM	5.3 nM
AGUGUCGGCACAGGAUAUGAGAUGCCGGCAGACAUGAGGAUCACCCAUGUAAGCGAACCAGGCAGUCAGAAGGGUGAUCGACGA	–	–	119 nM	26.9 nM
AGUGUGUGGCAGGAUAUGCGAUUUGUCGGUGUAGCAGAAGGGUCUACAUGAGGAUCACCCAUGUGUGCGGUUGA	438 nM	446 nM	–	–
AGUUAAUGCACAUGAGGAUCACCCAUGUCACUUUAUAGGAGACAGGAUAUGCAUGCCAUCAAUGUGCAGAAGGGUCACCACCGA	–	–	85.6 nM	147 nM
AUAAAUCAUGUAGGAUAUGCGUGGCGAAGCUAUGCAGAAGGACAUGAGGAUCACCCAUGUCUGUCCGUCUGCGUACAGACGGAA	29.3 nM	274 nM	–	–
AUAAUACAUGAGGAUCACCCAUGUAAUUUAACUUGUAAGAUCAAGGAUAUCAGCUCGAAUAGAGCUGAGAAGGUGAUCACAUGU	–	–	169 nM	295 nM
AUAAUGUAAGGAUAUCAGUCGACUAGCCUCGGCUAGUCGACUGAGAAGGUACAUGAGGAUCACCCAUGUGUUCC	140 nM	766 nM	–	–
AUAAUUAUAUAUUUGGCAAGAAUCAGAAGGCGUUACAUGAGGAUCACCCAUGUUUUGUAUAGUAACGAGGAUAUGAUAUGGAAA	16.3 nM	12.7 nM	–	–
AUAAUUUUAUAAUUCUAUUUAUUCAGAAGGCAUAACAUGAGGAUCACCCAUGUAAAUUAAUGUUAUGAGGAUAUGAUUUGGUUA	18.6 nM	130 nM	–	–
AUAAUUUUAUAUAUCUUAUUUAUCAGAAGGCAUAACAUGAGGAUCACCCAUGUAUAUUAUUGUUAUGAGGAUAUGAUUUAGUUA	10.1 nM	58.3 nM	–	–
AUACAAAGCACAGGAUAUGGGAGUGAGAAUCAUGCUGCGAAUUGAUUCGGACCAGAAGGGUGCACAUGAGGAUCACCCAUGUAC	–	–	185 nM	77.6 nM
AUACAUCUUCGAGGAUAUCGGUGAUAAAUUUUACGAGAAGGCGAUGAAAGAUAUAAUCUUAUAUACAUGAGGAUCACCCAUGUU	–	–	26 nM	24.1 nM
AUACAUGAGGAUCACCCAUGUAAUUAAUUAACUAGUAAGAUCUAGGAUAUCAGCUCGAAUAGAGCUGAGAAGGAGAUCACAUGU	–	–	34 nM	15.4 nM
AUACAUGAGGAUCACCCAUGUCAGCGGCAGUGCUGCAGAUCAAGAAGGGAUCCCGUGGGCCGGGAUCAGGAUAUUGAUCCUGCA	–	–	105 nM	18.6 nM
AUACCACGAGGAUAUCGUCUAUUUCACAUGAGGAUCACCCAUGUUAUCCUUGUUUCGUUUCGAGAAGGCGUGUUUU	47.5 nM	110 nM	–	–
AUACCUUAUGAGAAGGCGAUUAUGAAACAUGAUCGAGGAUAUCAUGUAAACAUGAGGAUCACCCAUGUAUGGGUAUUAUGGUAC	–	–	50 nM	11.6 nM
AUAGAAGACUAGAAGGACCUAGUUGUAUAUUGUCGAGGUAUAUAGUUAGGUAGGAUAUGGGACAUGAGGAUCACCCAUGUCUUG	–	–	8.51 nM	7.75 nM
AUAGGACGAAACAUGAGGAUCACCCAUGUGUUAUAAUUAAUAUAGGAUAUGUUUAUACUUUUUGGGCAGAAGGAUGAUAAUGCU	–	–	16.6 nM	14.7 nM
AUAGUAUAGCAAGGAUAUCGAUUUAGUUUGUUACGAGAAGGUGCUUUAGUUUAUACCUCUUGUUUACAUGAGGAUCACCCAUGU	23.1 nM	20.6 nM	–	–
AUAUAUAUUAGAGGAUAUGUGUUCAUGUUACAUGAGGAUCACCCAUGUUUAGGUUGAUUUAUCUUACAGAAGGCUAUACAAUCA	71.5 nM	76 nM	–	–
